Fh CTSL1 inh – counter-screen for PFM18AAP inhibitors: inhibitors of F. hepatica cathepsin L1 | recombinant F. hepatica cathepsin L1, Z-Leu-Arg-MCA fluorescence | inhibition, % at 5.96 µM | hit rate 0.49% among 300,000;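 active = inhibition above the mean of all tested compounds plus 3 SD, set per screening campaign, cut at about 17% in these data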
PAD4 FP inh – blocks human protein arginine deiminase 4 | Q9UM07 | recombinant PAD4, RCA probe fluorescence polarization | inhibition, % at 6.36 µM | hit rate 0.41% among 330,000;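 active = percent inhibition above a cutoff equal to the mean of all tested compounds plus 3 SD, cut at about 15% in these data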
PRMT1 inh – blocks human protein arginine methyltransferase 1; inhibition, % at 2.79 µM; AID 652257; recombinant PRMT1, activity-based probe fluorescence polarization; Q99873; hit rate 1.3% among 370,000;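 active = inhibition above about 21% made by adding two undisclosed values, limit read from the data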
Target sequence (Q99873 whole entry, looked up): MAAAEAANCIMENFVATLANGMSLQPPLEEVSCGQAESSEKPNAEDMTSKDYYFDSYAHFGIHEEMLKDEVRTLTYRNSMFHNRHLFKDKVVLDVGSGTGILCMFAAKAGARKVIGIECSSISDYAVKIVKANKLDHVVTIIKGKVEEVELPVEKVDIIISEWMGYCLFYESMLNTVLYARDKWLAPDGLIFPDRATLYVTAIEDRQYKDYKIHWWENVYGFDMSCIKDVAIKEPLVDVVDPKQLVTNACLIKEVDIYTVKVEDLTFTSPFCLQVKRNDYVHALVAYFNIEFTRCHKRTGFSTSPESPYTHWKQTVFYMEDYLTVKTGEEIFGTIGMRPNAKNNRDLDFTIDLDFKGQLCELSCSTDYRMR
TDP2 absorb – TDP2 (human) inhibition, absorbance primary screen; O95551; recombinant TDP2, T5PNP hydrolysis, p-nitrophenol absorbance 415 nm; inhibition, % at 12.8 µM; hit rate 0.34% among 370,000;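 active = inhibition above the mean of all tested compounds plus 3 SD, set per campaign, cut at about 25% in these data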
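System – recombinant human TDP2 · Quantity – TDP2 enzyme at 120 nM final · Doses – single concentration, 12.8 µM nominal, with 1% DMSO · Incubation – 2 h at 37 °C · Measured by – epi absorbance of p-nitrophenol freed from T5PNP by hydrolysis · Read-out – % inhibition relative to enzyme-containing and enzyme-free wells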
GSTO1 inh – GSTO1 inhibition, counter-screen for RBBP9 inhibitors. recombinant GSTO1, activity-based probe fluorescence polarization. P78417. inhibition, % at 5.96 µM. hit rate 1.1% among 300,000;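 active = inhibition above the campaign mean inhibition plus 3 SD, cut at about 35% in these data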
Target sequence (P78417 whole entry, looked up): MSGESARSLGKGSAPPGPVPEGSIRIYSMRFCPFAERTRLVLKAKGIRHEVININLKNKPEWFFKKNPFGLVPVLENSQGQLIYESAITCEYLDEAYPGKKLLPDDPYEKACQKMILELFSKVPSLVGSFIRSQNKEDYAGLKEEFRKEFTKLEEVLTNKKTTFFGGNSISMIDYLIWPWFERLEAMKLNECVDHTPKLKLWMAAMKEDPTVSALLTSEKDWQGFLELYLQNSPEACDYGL
A number is an active result. A selection: hits, their analogues and other compounds. The true share with any hit is near 2.5%.

How did CCCc1cc(=O)[nH]c(SCC(=O)c2ccc(S(=O)(=O)N3CCCC3)cc2)n1 do in these assays?
Fh CTSL1 inh: inactive; PAD4 FP inh: inactive; PRMT1 inh: 22; TDP2 absorb: inactive; GSTO1 inh: 37

Results for CCOc1ccccc1-n1c(=S)sc2c(=O)n(-c3ccc(C)cc3)c(=S)[nH]c21 ?
Fh CTSL1 inh: inactive; PAD4 FP inh: inactive; PRMT1 inh: 73; TDP2 absorb: inactive; GSTO1 inh: inactive

Results for CC(C)CSC1=NSC2=NC(=O)/C(=C\c3coc4ccccc4c3=O)C(=N)N12 ?
Fh CTSL1 inh: inactive; PAD4 FP inh: inactive; PRMT1 inh: inactive; TDP2 absorb: inactive; GSTO1 inh: inactive

How did CCc1ccc(CCNC(=O)OCCCN2CCC3(CCC(C)CC3)C2=O)cc1 (stereo unspecified) do in these assays?
PRMT1 inh: inactive; TDP2 absorb: inactive

What do the screens show for `COc1ccccc1C(C)NS(=O)(=O)c1cccs1` (stereo unspecified)?
Fh CTSL1 inh: inactive; PAD4 FP inh: 97; GSTO1 inh: inactive

Results for CCOC(=O)C1(Cc2ccccc2C)CCCN(C(=O)c2sccc2C)C1 (stereo unspecified) ?
Fh CTSL1 inh: inactive; PAD4 FP inh: inactive; PRMT1 inh: inactive; TDP2 absorb: inactive; GSTO1 inh: inactive

How did CC(C)(C)OC(=O)NCCCCC1=CC2=CC(=O)C(C)(OC(=O)c3ccco3)C(=O)C2=CO1 (stereo unspecified) do in these assays?
Fh CTSL1 inh: inactive; PAD4 FP inh: inactive; GSTO1 inh: 40.9

Results for Cc1cc(NC(=O)c2ccc(Cl)cc2)no1 ?
Fh CTSL1 inh: inactive; PAD4 FP inh: inactive; PRMT1 inh: inactive; TDP2 absorb: inactive; GSTO1 inh: inactive

How did COC(=O)[C@H](CC(C)C)N1Cc2nnn(Cc3ccc(C)cc3)c2-c2cc(F)ccc2S1(=O)=O do in these assays?
PRMT1 inh: inactive; TDP2 absorb: inactive

Results for CC[C@@H](CCC1CCCCC1)CN(c1ccccc1)S(C)(=O)=O ?
PRMT1 inh: inactive; TDP2 absorb: inactive

Results for O=C(O)c1ccccc1NS(=O)(=O)c1ccc(NNC(=S)Nc2ccc(OC(F)F)cc2)c([N+](=O)[O-])c1 ?
PRMT1 inh: 23.2; TDP2 absorb: inactive

How did COc1ccc(S(=O)(=O)n2nc(OC(C)=O)cc2N(C(C)=O)C(C)=O)cc1 do in these assays?
Fh CTSL1 inh: inactive; PAD4 FP inh: inactive; PRMT1 inh: inactive; TDP2 absorb: 29; GSTO1 inh: inactive

What do the screens show for `O=C(CSC1=NC2(CCCCC2)N=C1c1ccccc1)Nc1ccc2c(c1)OCCO2`?
Fh CTSL1 inh: inactive; PAD4 FP inh: inactive; PRMT1 inh: 22; TDP2 absorb: inactive; GSTO1 inh: inactive

How did NS(=O)(=O)c1ccc(NNC(=O)c2ccccc2)cc1 do in these assays?
Fh CTSL1 inh: inactive; PAD4 FP inh: inactive; PRMT1 inh: inactive; TDP2 absorb: inactive; GSTO1 inh: inactive

Results for COc1ccc(C(=O)C2(C(=O)NCCO)CC(c3ccccn3)=NO2)cc1 (stereo unspecified) ?
PRMT1 inh: inactive; TDP2 absorb: inactive

What do the screens show for `CC(=O)ON=C1C=CC(=C(C#N)c2ccccc2)C=C1`?
PRMT1 inh: 24; TDP2 absorb: inactive

What do the screens show for `O=C1C(Cl)=C(N2CCCCCC2)C(=O)N1c1ccccc1`?
Fh CTSL1 inh: 19; PAD4 FP inh: inactive; PRMT1 inh: inactive; TDP2 absorb: inactive; GSTO1 inh: inactive

What do the screens show for `COc1ccc(Cn2nnnc2C(c2cccs2)N2CCN(c3ccccc3)CC2)cc1` (stereo unspecified)?
Fh CTSL1 inh: inactive; PAD4 FP inh: inactive; PRMT1 inh: inactive; TDP2 absorb: inactive; GSTO1 inh: inactive

What do the screens show for `CC(=O)Nc1ccc(NC(=O)C(C)Oc2ccc(Cl)cc2Cl)cc1` (stereo unspecified)?
Fh CTSL1 inh: inactive; PAD4 FP inh: inactive; PRMT1 inh: inactive; TDP2 absorb: inactive; GSTO1 inh: inactive

What do the screens show for `C/C(=N/NC(N)=S)c1cc2ccc(O)cc2oc1=O`?
Fh CTSL1 inh: 20.0; PAD4 FP inh: inactive; PRMT1 inh: inactive; TDP2 absorb: inactive; GSTO1 inh: inactive

How did O=C(CCl)Nc1c(C(=O)Nc2ccc3c(c2)OCCO3)oc2ccccc12 do in these assays?
Fh CTSL1 inh: 58; PAD4 FP inh: inactive; PRMT1 inh: inactive; TDP2 absorb: inactive; GSTO1 inh: 36

How did COc1cccc(NC(=O)COC(=O)CNC(=O)C2CCCCC2)c1 do in these assays?
PAD4 FP inh: inactive; PRMT1 inh: inactive; TDP2 absorb: inactive

Results for COc1ccc(OC)c(/C=N/NC(=O)CCc2ccc(O)c(O)c2)c1 ?
Fh CTSL1 inh: inactive; PAD4 FP inh: inactive; PRMT1 inh: 47.7; TDP2 absorb: inactive; GSTO1 inh: 36.0

Results for O=S1(=O)c2ccc(N3CCC[C@@H]3CO)cc2O[C@H]2CCN1C2 ?
PRMT1 inh: inactive; TDP2 absorb: inactive

What do the screens show for `COC(=O)[C@]12C[C@H](CC(=O)NCCC(C)C)C(=O)N(Cc3cccc4ccccc34)C1=C[C@H](C1CCCC1)O[C@@H]2C`?
PRMT1 inh: inactive; TDP2 absorb: inactive

What do the screens show for `CC(=O)Nc1ccc(C(=S)NCCCO)cc1`?
Fh CTSL1 inh: inactive; PAD4 FP inh: inactive; PRMT1 inh: 22; TDP2 absorb: inactive; GSTO1 inh: inactive

How did O=C(NC1CCCC1)C(c1ccc(F)cc1)N(Cc1ccc(F)cc1)C(=O)CCl (stereo unspecified) do in these assays?
Fh CTSL1 inh: 51; PAD4 FP inh: inactive; PRMT1 inh: inactive; TDP2 absorb: inactive; GSTO1 inh: inactive

What do the screens show for `Cc1ccc2c(c1)N(C(=O)CSc1nncn1C)C(C)(C)c1ssc(=S)c1-2`?
Fh CTSL1 inh: inactive; PAD4 FP inh: inactive; PRMT1 inh: 29; TDP2 absorb: inactive; GSTO1 inh: inactive

How did COc1cc(NC(=O)C2CCCN(S(=O)(=O)c3cccs3)C2)cc(OC)c1 (stereo unspecified) do in these assays?
PRMT1 inh: inactive; TDP2 absorb: inactive

Results for CO[C@H]([C@H](C)/C=C/N(C)C=O)[C@@H](C)C(=O)CC[C@H](C)[C@H](O)[C@H](C)[C@H]1OC(=O)/C=C/C(C)=C/C[C@H](O)C[C@@H]2C=CC[C@@H](C[C@H](OC)[C@@H](C)[C@@H](OC)C[C@@H](OC)[C@@H]1C)O2 ?
PRMT1 inh: inactive; TDP2 absorb: inactive

How did Cc1ccc([N+](=O)[O-])cc1NC(=S)NCCc1ccccc1 do in these assays?
Fh CTSL1 inh: 57.9; PAD4 FP inh: inactive; PRMT1 inh: inactive; TDP2 absorb: inactive; GSTO1 inh: inactive

Results for c1ccc(OCc2nnc3sc(C4COc5ccccc5O4)nn23)cc1 (stereo unspecified) ?
Fh CTSL1 inh: inactive; PAD4 FP inh: inactive; PRMT1 inh: inactive; TDP2 absorb: inactive; GSTO1 inh: inactive

What do the screens show for `COc1ccccc1N=Cc1nc(-c2ccccc2)oc1OC(C)=O`?
Fh CTSL1 inh: 17; PAD4 FP inh: inactive; PRMT1 inh: inactive; TDP2 absorb: inactive; GSTO1 inh: inactive

Results for COC(C[C@H]1O[C@H]1C(=O)[C@H](C)OCc1ccccc1)OC ?
Fh CTSL1 inh: 76; PAD4 FP inh: inactive; PRMT1 inh: inactive; TDP2 absorb: inactive; GSTO1 inh: inactive

Screening data (PubChem)
